Test results taken from ChEMBL document CHEMBL3588772, “Synthesis, anti-mycobacterial activity and DNA sequence-selectivity of a library of biaryl-motifs containing polyamides” (Bioorg Med Chem, 2015).
Converted amounts (≈) assume the structure as drawn.

Test system: Mycobacterium tuberculosis
Assay: Antimycobacterial activity against Mycobacterium bovis BCG after 7 days
Assay type: functional
Conditions: variant bovis BCG, 168 h
Summary of the method: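 HT-SPOTi agar growth inhibition in 96-well format. Serially diluted DMSO solutions were mixed into Middlebrook 7H10 agar (kept at 55 °C) with 0.05% glycerol and 10% OADC. Controls were DMSO-only wells and isoniazid. Each well received 2×10³ CFU of culture (pre-grown rolling at 2 rpm or standing, 37 °C). Plates ran 7 days at 37 °C. MIC = lowest concentration with no visible growth.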

SMILES | MIC
CO[C@H]1/C=C/O[C@@]2(C)Oc3c(C)c(O)c4c(O)c(c(/C=N/N5CCN(C)CC5)c(O)c4c3C2=O)NC(=O)/C(C)=C\C=C\[C@H](C)[C@H](O)[C@@H](C)[C@@H](O)[C@@H](C)[C@H](OC(C)=O)[C@@H]1C [RIFAMPIN] | 0.05 µg/mL (≈ 0.0608 µM)
Cc1nc(-c2ccsc2)sc1C(=O)Nc1cc(C(=O)Nc2cc(C(=O)NCCCN(C)C)n(C)c2)n(C)c1 | 125 µg/mL (≈ 226 µM)
CC(=O)Nc1cccc(-c2ccc(C(=O)Nc3cc(C(=O)Nc4cc(C(=O)NCCCN(C)C)n(C)c4)n(C)c3)o2)c1 | 125 µg/mL (≈ 218 µM)
Cn1cc(NC(=O)c2cc(NC(=O)c3cc(NC=O)cn3C)cn2C)cc1C(=O)NCCC(=N)N [STALLIMYCIN] | 1.95 µg/mL (≈ 4.05 µM)
CC(=O)Nc1ccc(-c2ccc(C(=O)Nc3cc(C(=O)Nc4cc(C(=O)NCCCN(C)C)n(C)c4)n(C)c3)o2)cc1 | 125 µg/mL (≈ 218 µM)
CC(=O)Nc1ccc(-c2cc(C(=O)Nc3cc(C(=O)Nc4cc(C(=O)NCCCN(C)C)n(C)c4)n(C)c3)n(C)c2)cc1 | 125 µg/mL (≈ 213 µM)
CC(=O)Nc1ccc(-c2csc(C(=O)Nc3cc(C(=O)Nc4cc(C(=O)NCCCN(C)C)n(C)c4)n(C)c3)c2)cc1 | 125 µg/mL (≈ 212 µM)
Cc1nc(-c2cnn(C)c2)sc1C(=O)Nc1cc(C(=O)Nc2cc(C(=O)NCCCN(C)C)n(C)c2)n(C)c1 | 62.5 µg/mL (≈ 113 µM)
NNC(=O)c1ccncc1 [ISONIAZID] | 0.05 µg/mL (≈ 0.365 µM)
